Assay outcomes (PubChem)
Shown are actives, neighbours in structure and some others; about 1.2% of the full set was active somewhere.
Rin1 Abl inh: inhibitors of Rin1-Abl protein binding, primary screen, biochemical, TR-FRET; inhibition, % at 7.35 µM; hit rate 0.4% among 360,000; Tyrosine-protein kinase ABL1 (Homo sapiens) + Ras and Rab interactor 1 (Homo sapiens), …; in the data active means inhibition above about 5%, passing the limit was not always enough
GalR3 antag: GalR3 antagonists in HEK293 cells, primary screen, cell-based, fluorescence readout; Galanin receptor type 3 (Homo sapiens), O60755; HEK293 GalR3-CNG cAMP membrane potential fluorescence; galR3 body fused to GalR1 C-terminus; inhibition, % at 3 µM; hit rate 0.44% among 360,000;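 active means inhibition above the screen-wide average plus 3 SD, cut at about 13% in these data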;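 further: forskolin and galanin both at EC90 stimulate the cells; cAMP rise reported by CNG channel membrane potential dye signal; 0% = forskolin plus galanin with DMSO and 100% = forskolin alone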
ARFGAP1 inh: inhibitors of rat ARFGAP1 GAP activity, primary screen, biochemical, fluorescence polarization, GDP tracer. Arfgap1-stimulated ARF1 GTP hydrolysis, GDP FP detection. inhibition, % at 16.5 µM. hit rate 0.26% among 360,000;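 active means inhibition above a per-plate limit, mean inhibition of low control wells plus 3 SD, cut at about 25% in these data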;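 further: 0% = DMSO wells with enzyme and 100% = wells lacking Arfgap1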
Target sequence (Q62848 1-136 limits assumed): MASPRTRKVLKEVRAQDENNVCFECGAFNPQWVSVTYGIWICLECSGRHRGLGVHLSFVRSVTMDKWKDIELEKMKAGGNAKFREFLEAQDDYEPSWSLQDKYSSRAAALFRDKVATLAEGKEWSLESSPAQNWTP
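Repeats: one replicate per compound; assay system: rat Arfgap1 catalytic domain, aa 1-136; times: enzyme reaction 120 min at 25 °C after 20 min preincubation; detection: FP of antibody-bound GDP Alexa 633 tracer, ex 620/em 688 nm; benchmarks: high control wells lacking Arfgap1, low control full reaction with DMSO; reagent: human ARF1(Δ1-17)-GTP substrate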
ASAP1 GAP inh: inhibitors of human ASAP1 ArfGAP activity, primary screen, biochemical, fluorescence polarization; ASAP1-stimulated ARF1 GTP hydrolysis, GDP FP detection; inhibition, % at 16.5 µM; hit rate 0.19% among 360,000; in the data active means inhibition above about 25%;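 further: 0% = vehicle with enzyme and substrate and 100% = no enzyme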
Target sequence (Q9ULH1 325-724 limits assumed): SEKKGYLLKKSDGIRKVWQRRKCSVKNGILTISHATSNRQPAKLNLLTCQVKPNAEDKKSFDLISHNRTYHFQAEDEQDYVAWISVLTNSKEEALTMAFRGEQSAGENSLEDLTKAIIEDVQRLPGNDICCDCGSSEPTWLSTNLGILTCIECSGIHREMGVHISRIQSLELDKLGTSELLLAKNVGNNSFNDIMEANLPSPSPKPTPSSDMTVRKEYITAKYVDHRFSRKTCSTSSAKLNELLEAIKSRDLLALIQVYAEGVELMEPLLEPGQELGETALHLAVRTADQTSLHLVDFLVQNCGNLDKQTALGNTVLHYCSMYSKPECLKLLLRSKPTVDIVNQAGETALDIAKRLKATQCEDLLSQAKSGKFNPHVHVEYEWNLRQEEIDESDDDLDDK
Rin1-Abl confirm: Rin1-Abl binding inhibitor retest, confirmation, biochemical, TR-FRET; shares compounds with Rin1 Abl inh; purified proteins; inhibition, % at 7.35 µM; hit rate 49% among 1,300
GFP quench: GFP fluorescence inhibitors and quenchers, artefact control for Rin1-Abl interaction inhibitor project, biochemical; shares compounds with Rin1 Abl inh; hit rate 8.5% among 1,300; inhibitors/quenchers counterscreen; inhibition, % at 6.75 µM;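 further: ABL1-eGFP fusion protein alone without its partner RIN1-SBP; 0% = protein with vehicle and 100% = wells lacking protein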
GFP quench DR: GFP fluorescence inhibitors and quenchers, dose response, artefact control for Rin1-Abl interaction inhibitor project, biochemical | shares compounds with Rin1 Abl inh | GFP fluorescence interference/quenching counterscreen | IC50, µM | 230 tested, under 10 active; call rule not given here;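 further: ABL1-eGFP fusion protein alone without its RIN1 binding partner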
ASAP1 inh confirm: ASAP1 GAP activity inhibitors, confirmation, biochemical, fluorescence polarization, human, triplicate; shares compounds with ASAP1 GAP inh; ASAP1-stimulated Arf1 GTPase, GDP fluorescence polarization; inhibition, % at 16.5 µM; hit rate 37% among 620; AID 624431, 2012;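 active means mean inhibition over triplicates exceeds the hit threshold derived for the earlier primary screening run, cut at about 25% in these data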
ARFGAP1 inh conf: ARFGAP1 inhibitor hit confirmation, biochemical, fluorescence polarization, triplicate; ARFGAP1-stimulated ARF1 GTP hydrolysis, GDP tracer FP; hit rate 30% among 890; inhibition, % at 16.5 µM; shares compounds with ARFGAP1 inh;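 active means average inhibition over triplicates above the hit cutoff set in the earlier primary screen, cut at about 25% in these data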;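 further: 0% = Arfgap1 plus ARF1-GTP with DMSO and 100% = wells lacking Arfgap1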
GalR3 conf: GalR3 antagonist hit confirmation, cell-based, fluorescence, triplicate; shares compounds with GalR3 antag; inhibition, % at 3 µM; HEK293 GalR3 CNG cAMP biosensor, membrane potential fluorescence; galR3 fused to GalR1 carboxy tail; challenged with forskolin and galanin at EC90; hit rate 59% among 1,600; AID 652245, 2013;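 active means inhibition above the primary screen's cutoff, the mean inhibition of all screened compounds plus 3 SD, cut at about 13% in these data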;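 further: 0% = forskolin plus galanin and 100% = forskolin alone with DMSO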
HEK-CNG parental: nonspecific cAMP agonists in parental HEK-CNG cells, counter-screen for GalR3 antagonist project, cell-based, fluorescence, high throughput; shares compounds with GalR3 antag; HEK293-CNG parental cells, cAMP membrane potential fluorescence; normalised: DMSO wells 0%, forskolin wells 100%; activation, % at 3 µM; hit rate 10% among 1,600; AID 652268, 2013; in the data active means activation above about 1.3%
Numbers without * were called inactive; / = no result shown. Unless noted, no stated cut-off is given here; in the data, active means inhibition above about 6.5%; inactive means the rest.

SMILES | Rin1 Abl inh | GalR3 antag | ARFGAP1 inh | ASAP1 GAP inh | Rin1-Abl confirm | GFP quench | others
COc1ccc(OC(=O)N(C)C[C@H]2OCc3cnnn3CCCC(=O)N([C@@H](C)CO)C[C@@H]2C)cc1 | / | -5 | -3 | -16 | / | /
O=c1[nH]c2ccccc2n1C1CCN(C(CCc2ccccc2)c2nnnn2Cc2ccccc2)CC1 (centres undefined) | 1 | -8 | 4 | 0 | / | /
CC(C)S(=O)(=O)N1Cc2ccc(Br)cc2-n2nncc2C1 | / | -8 | 5 | 12 | / | /
COc1ccc(C(CC(C)=O)c2c(O)c3ccccc3oc2=O)cc1OC (centres undefined) | 2 | -5 | 3 | 6 | / | /
CCOC(=O)[C@]12Cc3c(cc(OC)c(OC)c3OC)[C@H]1N(C1CCCCC1)C(=O)c1ccccc12 | / | 3 | -11 | -2 | / | /
CC(C)OC(=O)C1C(c2ccc(I)cc2)CC2CCC1N2C (centres undefined) | / | -7 | 7 | 4 | / | /
CCSc1nnc(C(N)Cc2ccccc2)o1 (centres undefined) | 2 | 0 | -3 | 29* | / | / | ASAP1 inh confirm=-2
COC1CC=C2CCN3CCC4=C(CC(=O)OC4)C23C1 (centres undefined) | / | -2 | 9 | -11 | / | /
COc1ccc(Cn2c(N)c(C(=O)NCc3ccco3)c3nc4ccccc4nc32)cc1OC | 15* | 1 | 20 | -6 | -4 | 0
COP(=O)(OC)C(NC(C)=O)C(Cl)(Cl)Cl (centres undefined) | 1 | -4 | 14 | 26* | / | / | ASAP1 inh confirm=4
C=Cc1cc(OC)c2c(c1)c(=O)oc1c2cc(OC)c2c(O)ccc(C3OC(C)C(O)C(C)(O)C3O)c21 (centres undefined) | 22* | -5 | 16 | 15 | -5 | 1
O=C(NCCN1CCC2(CC1)C(=O)NCN2c1ccccc1)c1cccs1 | / | -6 | -5 | -4 | / | /
CCSc1nnc([C@@H](N)Cc2ccccc2)o1 | -1 | -6 | 5 | 1 | / | /
COCCCNC(=O)c1c(N)n(Cc2ccco2)c2nc3ccccc3nc12 | -1 | -1 | 3 | 3 | / | /
COc1ccc2c(c1O)-c1c(OC)c(OC)cc3c1[C@H](C2)N(C)CC3 | 1 | -3 | -6 | -9 | / | /
CSCCC(c1nnnn1C1CCCCC1)N1CCC(n2c(=O)[nH]c3ccccc32)CC1 (centres undefined) | 53* | -9 | -4 | -3 | 44* | -2 | GFP quench DR=>68
CCOC(=O)c1c(NS(=O)(=O)c2ccccc2)n(CCCOC)c2nc3ccccc3nc12 | 33* | -5 | 34* | 4 | 1 | 0 | ARFGAP1 inh conf=-10
Nc1c(C(=O)NC2CCCC2)c2nc3ccccc3nc2n1CC1CCCO1 (centres undefined) | 19* | -8 | 13 | 6 | 1 | 1
N#CC1c2ccccc2-n2nncc2CN1S(=O)(=O)c1ccccc1 (centres undefined) | 10* | 4 | 9 | 18 | 3 | 0
O=c1[nH]c2ccccc2n1C1CCN(C(c2cc3ccccc3o2)c2nnnn2-c2ccc3c(c2)OCCO3)CC1 (centres undefined) | 2 | -1 | 7 | 9 | / | /
Oc1ccc(C[C@H]2NCCc3cc(O)c(O)cc32)cc1O | 62* | 37* | -11 | 0 | 70* | 4 | GFP quench DR=>68;GalR3 conf=53*;HEK-CNG parental=2.5*
CSCCC(c1nnnn1Cc1ccccc1)N1CCC(n2c(=O)[nH]c3ccccc32)CC1 (centres undefined) | 5 | -6 | 3 | 2 | / | /
CCCN1CCc2cccc3c2[C@H]1Cc1ccc(O)c(O)c1-3 | 12* | / | / | / | 6 | 8.6*
O=S(=O)(c1ccc(Cl)cc1)N1Cc2ccc(Br)cc2-n2nncc2C1 | / | -9 | -3 | -2 | / | /
CSCCC(c1nnnn1C1CCCC1)N1CCC(n2c(=O)[nH]c3ccccc32)CC1 (centres undefined) | 19* | -5 | 13 | 11 | 20* | -2 | GFP quench DR=>68
SMILES | Rin1 Abl inh | GalR3 antag | ARFGAP1 inh | ASAP1 GAP inh | Rin1-Abl confirm | GFP quench | others
O=c1[nH]c2ccccc2n1C1CCN(C(CCc2ccccc2)c2nnnn2C2CCCCC2)CC1 (centres undefined) | 27* | -3 | -4 | -7 | 14* | 0
COc1ccc(/C=C/C(=O)NC(=S)N2C[C@H]3C[C@H](C2)c2cccc(=O)n2C3)cc1 | 4 | 1 | -10 | -2 | / | /
Cc1ccc(/C=C2\C(=O)NC(=O)N(Cc3ccccc3Cl)C2=O)o1 | 5 | -3 | 2 | 28* | / | / | ASAP1 inh confirm=8
CC(=O)C1=C(C)OC2=C(C(=O)CCC2)[C@@]12C(=O)N(C)c1ccccc12 | / | -5 | 3 | -3 | / | /
Nc1c(C(=O)NCC2CCCO2)c2nc3ccccc3nc2n1Cc1ccco1 (centres undefined) | -2 | -5 | 1 | -1 | / | /
O=c1[nH]c(=O)n(-c2ccc(Br)cc2)c(O)c1C=NC(CO)(CO)CO | 6.0* | -1 | -3 | 2 | -1 | -1
CC(C)(C)n1nnnc1C(CCc1ccccc1)N1CCC(n2c(=O)[nH]c3ccccc32)CC1 (centres undefined) | 17* | -6 | 0 | 17 | 11* | -1
